{
  "source": "paper PMC3334839",
  "about": "(The Journal of Neuroscience, 2012)",
  "key": {"[1]": {"biological_target": "α1β1 GlyRs (Homo sapiens, UniProt P23415)", "sequence (P23415 29-457)": "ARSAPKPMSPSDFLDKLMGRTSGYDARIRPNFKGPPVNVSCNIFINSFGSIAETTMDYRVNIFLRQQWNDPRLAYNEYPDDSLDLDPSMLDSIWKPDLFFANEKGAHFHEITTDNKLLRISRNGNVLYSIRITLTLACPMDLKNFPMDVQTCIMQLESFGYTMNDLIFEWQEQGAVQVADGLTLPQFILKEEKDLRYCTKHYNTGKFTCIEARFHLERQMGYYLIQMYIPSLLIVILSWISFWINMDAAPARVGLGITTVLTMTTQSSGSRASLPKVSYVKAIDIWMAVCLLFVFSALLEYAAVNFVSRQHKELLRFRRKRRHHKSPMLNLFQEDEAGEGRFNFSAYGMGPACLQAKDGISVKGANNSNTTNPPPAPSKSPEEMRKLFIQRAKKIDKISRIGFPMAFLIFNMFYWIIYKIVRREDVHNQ", "sequence (P48167 23-497 partner)": "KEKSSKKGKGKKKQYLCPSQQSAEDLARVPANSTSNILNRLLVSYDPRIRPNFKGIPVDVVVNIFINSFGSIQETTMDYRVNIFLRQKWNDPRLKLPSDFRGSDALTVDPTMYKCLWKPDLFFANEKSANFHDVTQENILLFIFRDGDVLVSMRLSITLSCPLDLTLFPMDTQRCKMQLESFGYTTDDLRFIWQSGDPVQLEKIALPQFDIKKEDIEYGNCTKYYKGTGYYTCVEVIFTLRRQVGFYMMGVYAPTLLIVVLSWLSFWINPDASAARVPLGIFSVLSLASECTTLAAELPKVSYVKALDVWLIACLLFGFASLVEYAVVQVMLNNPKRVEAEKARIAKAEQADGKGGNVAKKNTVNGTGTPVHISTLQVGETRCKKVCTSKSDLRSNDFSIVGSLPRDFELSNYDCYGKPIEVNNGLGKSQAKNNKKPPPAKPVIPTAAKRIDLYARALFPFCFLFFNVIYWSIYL", "assay_type": "cell-based"}, "[2]": {"biological_target": "T1, S296A mutant human α1 GlyR (Homo sapiens, UniProt P23415, S324A)", "T1 sequence (P23415 29-457 S324A)": "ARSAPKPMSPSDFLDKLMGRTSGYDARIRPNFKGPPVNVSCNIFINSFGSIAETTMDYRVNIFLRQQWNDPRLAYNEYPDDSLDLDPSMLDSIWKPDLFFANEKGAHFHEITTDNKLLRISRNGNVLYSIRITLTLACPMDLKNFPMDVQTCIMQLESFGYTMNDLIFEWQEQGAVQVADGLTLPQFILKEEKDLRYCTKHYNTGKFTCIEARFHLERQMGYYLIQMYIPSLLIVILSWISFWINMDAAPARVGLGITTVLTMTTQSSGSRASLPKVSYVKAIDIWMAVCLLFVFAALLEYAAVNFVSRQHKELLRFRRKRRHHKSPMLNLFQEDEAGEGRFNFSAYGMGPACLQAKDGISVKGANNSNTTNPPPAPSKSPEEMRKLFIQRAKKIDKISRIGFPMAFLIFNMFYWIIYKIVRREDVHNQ", "test": "cell-based", "assay_type": "cell-based", "conditions": "S296A α1"}, "[3]": {"biological_target": "T2, human α1 GlyR (Homo sapiens, UniProt P23415)", "T2 sequence (P23415 29-457)": "T1 sequence (P23415 29-457 S324A) with A296S", "test": "cell-based", "assay_type": "cell-based", "conditions": "for average percent potentiation of IGly: concentration-response (Fig. 1E)"}, "[4]": {"biological_target": "CB2 receptors", "conditions": "read-out: binding affinity (Ki) for CB2 receptors; ref Pertwee, 2000; cited from earlier work"}, "[5]": {"system": "native GlyRs in cultured spinal neurons", "test": "Whole-cell patch-clamp of Gly-activated current", "assay_type": "cell-based, rat", "conditions": "for average percent potentiation of IGly: concentration-response (Fig. 1E), EC2 Gly", "method_in_brief": "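Spinal cords from postnatal day 0 rats, papain-dissociated (20 U/ml, 37°C, 40 min). Plated at 300,000 cells/ml on poly-d-lysine in MEM/10% FBS, cultured ≥10 d, washed 30 min in external solution. Whole-cell, −60 mV, 20–22°C.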"}, "[6]": {"biological_target": "T3, human 5-HT3A receptor (Homo sapiens, UniProt P46098)", "T3 sequence (P46098 24-478)": "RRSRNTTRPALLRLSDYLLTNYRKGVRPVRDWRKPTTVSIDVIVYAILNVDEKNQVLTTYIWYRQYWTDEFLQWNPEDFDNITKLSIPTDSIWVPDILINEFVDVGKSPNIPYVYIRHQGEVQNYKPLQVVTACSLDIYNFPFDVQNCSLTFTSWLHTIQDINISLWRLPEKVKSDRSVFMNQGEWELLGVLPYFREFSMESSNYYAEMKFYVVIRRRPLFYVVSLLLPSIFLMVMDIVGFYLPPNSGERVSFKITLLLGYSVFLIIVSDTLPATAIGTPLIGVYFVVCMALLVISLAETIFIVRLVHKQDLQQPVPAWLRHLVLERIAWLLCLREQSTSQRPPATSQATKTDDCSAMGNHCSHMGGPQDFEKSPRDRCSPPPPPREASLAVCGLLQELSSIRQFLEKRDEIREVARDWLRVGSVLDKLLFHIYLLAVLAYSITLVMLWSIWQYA", "assay_type": "cell-based", "method_in_brief": "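Human 5-HT3A receptors (wild-type or point mutant made by site-directed mutagenesis) transfected into HEK-293 cells. Cells recorded 2 d later, trypsin/EDTA-treated 2 h before, lifted, superfused with HEPES-buffered saline (pH 7.4). Whole-cell, CsCl pipette, −60 mV, 20–22°C. 5-HT 30 μM pulses before, during and after continuous 5 min test compound (0.1 μM) incubation; 5–7 cells, mean ± SE.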"}},
  "note": "Where a chain is given by its changes, count along the chain named.",
  "data": [
    {"compound": "CCCCC/C=C\\C/C=C\\C/C=C\\C/C=C\\CCCC(=O)NCCO", "note": "[AEA, anandamide]", "values": [
      {"measurement": "time to maximal potentiation of IGly", "setting": "[1]; 1 μM AEA sustained application, α1β1 heteromeric", "result": 5, "unit": "min"},
      {"measurement": "average percentage potentiation of IGly", "setting": "[1]; 1 μM AEA, 5 min sustained application, EC2 Gly, α1β1 (Fig. 1C)", "result": "85 ± 12", "unit": "%"},
      {"measurement": "AEA-induced potentiation of IGly, simultaneous application", "setting": "[2]; 10 μM AEA simultaneously applied only with Gly", "result": "99 ± 20", "unit": "%"},
      {"measurement": "AEA-induced potentiation of IGly", "setting": "[2]; 10 μM AEA, 5 min sustained, EC2 Gly (10 μM)", "result": "131 ± 41", "unit": "%"},
      {"measurement": "EC50", "setting": "[3]", "result": "4.2 ± 1.95", "unit": "µM"},
      {"measurement": "time to maximal potentiation of IGly", "setting": "[3]; 1 μM AEA sustained application, α1 homomeric", "result": 5, "unit": "min"},
      {"measurement": "average percentage potentiation of IGly", "setting": "[3]; 1 μM AEA, 5 min sustained application, EC2 Gly, α1 (Fig. 1C)", "result": "97 ± 16", "unit": "%"},
      {"measurement": "percentage potentiation of IGly, initial value", "setting": "[3]; 1 μM AEA, after 1 min of AEA exposure, HEK-293 cells", "result": "3 ± 1", "unit": "%"},
      {"measurement": "average percent potentiation of IGly", "setting": "[3]; 1 μM AEA, EC2 Gly", "result": "91 ± 9", "unit": "%"},
      {"measurement": "average percent potentiation of IGly", "setting": "[3]; 3 μM AEA, EC2 Gly", "result": "311 ± 86", "unit": "%"},
      {"measurement": "AEA-induced potentiation of IGly, simultaneous application", "setting": "[3]; 10 μM AEA simultaneously applied only with Gly, wild-type α1", "result": "108 ± 15", "unit": "%"},
      {"measurement": "average percentage potentiation of IGly", "setting": "[3]; 10 μM AEA, Gly 30 μM", "result": "102 ± 49", "unit": "%"},
      {"measurement": "average percentage potentiation of IGly", "setting": "[3]; 10 μM AEA, Gly 100 μM", "result": "24 ± 6", "unit": "%"},
      {"measurement": "average percent potentiation of IGly", "setting": "[3]; 10 μM AEA, Gly 10 μM", "result": "712 ± 96", "unit": "%"},
      {"measurement": "average percent potentiation of IGly", "setting": "[3]; 30 μM AEA, EC2 Gly", "result": "824 ± 278", "unit": "%"},
      {"measurement": "maximal potentiation of α1 GlyRs", "setting": "[3]; AEA applied continuously for 5 min with intermittent Gly", "result": "700–800%"},
      {"measurement": "direct activation of current by AEA alone", "setting": "[3]; even at high concentrations (> 30 μM), no Gly, cell type not specified", "result": "did not trigger detectable current"},
      {"measurement": "Ki", "setting": "[4]", "result": "0.279 to 1.94", "unit": "µM"},
      {"measurement": "time to maximal potentiation of IGly", "setting": "[5]; 1 μM AEA sustained application", "result": 5, "unit": "min"},
      {"measurement": "average percentage potentiation of IGly", "setting": "[5]; 1 μM AEA, 5 min sustained application, EC2 Gly (Fig. 1C)", "result": "86 ± 24", "unit": "%"},
      {"measurement": "percentage potentiation of IGly, initial value", "setting": "[5]; 1 μM AEA, after 1 min of AEA exposure, neurons", "result": "6 ± 6", "unit": "%"},
      {"measurement": "average percent potentiation of IGly", "setting": "[5]; 1 μM AEA", "result": "79 ± 19", "unit": "%"},
      {"measurement": "average percent potentiation of IGly", "setting": "[5]; 3 μM AEA", "result": "236 ± 52", "unit": "%"},
      {"measurement": "average percent potentiation of IGly", "setting": "[5]; 10 μM AEA", "result": "636 ± 87", "unit": "%"},
      {"measurement": "average percent potentiation of IGly", "setting": "[5]; 30 μM AEA", "result": "800 ± 71", "unit": "%"},
      {"measurement": "effect on 5-HT-activated current", "setting": "[6]; 0.1 μM AEA for 5 min, 5-HT 30 μM, wild-type", "result": "gradually developing inhibition"},
      {"measurement": "time to maximal inhibition of I5-HT", "setting": "[6]; continuous exposure to 0.1 μM AEA", "result": 5, "unit": "min"}
    ]}
  ]
}
